In ChEMBL document CHEMBL3352430, “4-Aminopyridyl-based CYP51 inhibitors as anti-Trypanosoma cruzi drug leads with improved pharmacokinetic profile and in vivo potency” (J Med Chem, 2014):

System: Intestine
Assay: Drug uptake in mouse intestine at 50 mg/kg, po in 20% Kolliphor measured at 8 hrs post dose
Type: ADME, organism-based
Design: dose 50 mg/kg, route oral
Details: in vivo; call rule not given here
Method in brief: (§1)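 Female Swiss Webster mice, 8 weeks old, given a single 50 mg/kg oral gavage dose in 20% HPβCD or 20% Kolliphor. Tissues taken from three mice at 2 and 8 h post dose. Homogenized by probe sonication in PBS (1:4 w/v), protein precipitated with acetonitrile, and compound measured by LC-MS/MS in μM.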

Structure (SMILES)	Drug uptake
O=C(N[C@H](Cc1c[nH]c2ccccc12)C(=O)Nc1ccncc1)c1ccc(-c2cccc(C(F)(F)F)c2)cc1F	Active

System: Trypanosoma cruzi
Assay: Antitrypanosomal activity against Trypanosoma cruzi amastigotes infected in mouse C2C12 cells after 72 hrs by DAPI staining method
Type: functional, organism-based
Details: C2C12, 72 h

Structure (SMILES)	EC50
O=C(N[C@H](Cc1c[nH]c2ccccc12)C(=O)Nc1ccncc1)c1ccc(-c2cccc(C(F)(F)F)c2)cc1F	39 nM

System: Trypanosoma cruzi
Assay: Antitrypanosomal activity against Trypanosoma cruzi Y luc infected in mouse assessed as inhibition of parasitemia at 25 mg/kg, po bid in 20% Kolliphor administered for 4 consecutive days starting on day 3 of infection measured on day 7 post infection relative to vehicle-treated control
Type: functional
Details: not given
Method in brief: (§2)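 Female Swiss Webster mice, 8 weeks old, infected ip with 10^5 T. cruzi Y luc trypomastigotes. Only mice with detectable luminescence on day 3 were treated. Compound given by oral gavage bid for four days, as a suspension in 20% HPβCD or a solution in 20% Kolliphor, five mice per group. Vehicle group and benznidazole 50 mg/kg served as controls. On day 7, mice were injected ip with 150 mg/kg d-luciferin and imaged after 5 min under isoflurane. Percent inhibition calculated against untreated mice; two-tailed paired t test.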

Structure (SMILES)	inhibition in vivo at 25 mg/kg
O=C(N[C@H](Cc1c[nH]c2ccccc12)C(=O)Nc1ccncc1)c1ccc(-c2cccc(C(F)(F)F)c2)cc1F	74.7%

System: Liver
Assay: Half life in mouse liver microsomes
Type: ADME
Details: not given

Structure (SMILES)	t1/2
O=C(N[C@H](Cc1c[nH]c2ccccc12)C(=O)Nc1ccncc1)c1ccc(-c2cccc(C(F)(F)F)c2)cc1F	51 min

System: Trypanosoma cruzi
Assay: Antitrypanosomal activity against Trypanosoma cruzi Y luc infected in mouse assessed as inhibition of parasitemia at 50 mg/kg, po bid in 20% Kolliphor administered for 4 consecutive days starting on day 3 of infection measured on day 7 post infection relative to vehicle-treated control
Type: functional
Details: not given
Method in brief: as §2

Structure (SMILES)	inhibition in vivo at 50 mg/kg
O=C(N[C@H](Cc1c[nH]c2ccccc12)C(=O)Nc1ccncc1)c1ccc(-c2cccc(C(F)(F)F)c2)cc1F	99.2%

System: Liver microsome
Assay: Half life in human liver microsomes
Type: ADME
Details: not given

Structure (SMILES)	t1/2
O=C(N[C@H](Cc1c[nH]c2ccccc12)C(=O)Nc1ccncc1)c1ccc(-c2cccc(C(F)(F)F)c2)cc1F	33 min

System: Liver
Assay: Drug uptake in mouse liver at 50 mg/kg, po in 20% Kolliphor measured at 8 hrs post dose
Type: ADME, organism-based
Design: dose 50 mg/kg, route oral
Details: in vivo
Method in brief: as §1

Structure (SMILES)	Drug uptake
O=C(N[C@H](Cc1c[nH]c2ccccc12)C(=O)Nc1ccncc1)c1ccc(-c2cccc(C(F)(F)F)c2)cc1F	Active

System: Lung
Assay: Drug uptake in mouse lung at 50 mg/kg, po in 20% HP-beta-CD measured at 8 hrs post dose
Type: ADME, organism-based
Design: dose 50 mg/kg, route oral
Details: in vivo
Method in brief: as §1

Structure (SMILES)	Drug uptake
O=C(N[C@H](Cc1c[nH]c2ccccc12)C(=O)Nc1ccncc1)c1ccc(-c2cccc(C(F)(F)F)c2)cc1F	Active

System: Liver microsome
Assay: Half life in rat liver microsomes
Type: ADME
Details: not given

Structure (SMILES)	t1/2
O=C(N[C@H](Cc1c[nH]c2ccccc12)C(=O)Nc1ccncc1)c1ccc(-c2cccc(C(F)(F)F)c2)cc1F	31 min

Molecular target: Cytochrome P450 3A4 (Homo sapiens, UniProt P08684)
Sequence (P08684 whole entry): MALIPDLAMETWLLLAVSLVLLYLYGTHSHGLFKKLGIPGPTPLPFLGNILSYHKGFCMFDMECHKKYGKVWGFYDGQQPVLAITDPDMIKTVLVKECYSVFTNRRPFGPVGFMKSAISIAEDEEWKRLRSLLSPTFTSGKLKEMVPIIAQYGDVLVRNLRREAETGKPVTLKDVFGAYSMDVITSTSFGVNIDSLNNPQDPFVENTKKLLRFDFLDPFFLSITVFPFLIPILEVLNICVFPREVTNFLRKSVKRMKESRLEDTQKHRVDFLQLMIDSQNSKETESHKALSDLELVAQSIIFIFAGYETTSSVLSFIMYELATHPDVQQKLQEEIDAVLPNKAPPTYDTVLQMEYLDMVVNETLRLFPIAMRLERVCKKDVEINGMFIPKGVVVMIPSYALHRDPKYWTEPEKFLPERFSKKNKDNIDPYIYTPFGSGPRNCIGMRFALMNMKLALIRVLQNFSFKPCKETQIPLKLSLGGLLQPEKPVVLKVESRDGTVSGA
Assay: Inhibition of CYP3A4 in human liver microsomes at 1 uM
Type: ADME
Details: not given

Structure (SMILES)	inhibition (INH)
O=C(N[C@H](Cc1c[nH]c2ccccc12)C(=O)Nc1ccncc1)c1ccc(-c2cccc(C(F)(F)F)c2)cc1F	7%

System: not listed separately
Assay: Drug uptake in mouse fat at 50 mg/kg, po in 20% HP-beta-CD measured at 8 hrs post dose
Type: ADME, organism-based, Adipose tissue
Design: dose 50 mg/kg, route oral
Details: in vivo
Method in brief: as §1

Structure (SMILES)	Drug uptake
O=C(N[C@H](Cc1c[nH]c2ccccc12)C(=O)Nc1ccncc1)c1ccc(-c2cccc(C(F)(F)F)c2)cc1F	Active

System: not listed separately
Assay: Drug uptake in mouse fat at 50 mg/kg, po in 20% Kolliphor measured at 8 hrs post dose
Type: ADME, organism-based, Adipose tissue
Design: dose 50 mg/kg, route oral
Details: in vivo
Method in brief: as §1

Structure (SMILES)	Drug uptake
O=C(N[C@H](Cc1c[nH]c2ccccc12)C(=O)Nc1ccncc1)c1ccc(-c2cccc(C(F)(F)F)c2)cc1F	Active

Molecular target: Sterol 14-alpha demethylase (Trypanosoma cruzi (strain CL Brener), UniProt Q7Z1V1)
Sequence (Q7Z1V1 whole entry): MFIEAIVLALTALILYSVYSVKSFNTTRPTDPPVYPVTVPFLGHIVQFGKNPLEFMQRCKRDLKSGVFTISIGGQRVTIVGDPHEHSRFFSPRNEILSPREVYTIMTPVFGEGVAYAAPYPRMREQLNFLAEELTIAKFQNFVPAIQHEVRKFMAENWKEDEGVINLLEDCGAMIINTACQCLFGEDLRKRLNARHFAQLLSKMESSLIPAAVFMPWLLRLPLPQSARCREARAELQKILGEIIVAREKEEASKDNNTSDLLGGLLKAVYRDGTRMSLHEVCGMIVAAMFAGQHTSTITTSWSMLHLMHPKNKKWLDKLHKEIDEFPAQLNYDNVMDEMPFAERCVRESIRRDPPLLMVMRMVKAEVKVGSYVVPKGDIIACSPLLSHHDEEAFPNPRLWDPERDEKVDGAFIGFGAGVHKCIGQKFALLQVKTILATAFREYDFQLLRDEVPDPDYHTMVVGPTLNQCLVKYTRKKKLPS
Assay: Binding affinity to Trypanosoma cruzi CYP51 by UV-vis titration method
Details: read-out: Kd(app)

Structure (SMILES)	Kd
O=C(N[C@H](Cc1c[nH]c2ccccc12)C(=O)Nc1ccncc1)c1ccc(-c2cccc(C(F)(F)F)c2)cc1F	80 nM

System: not listed separately
Assay: Drug uptake in mouse skeletal muscle at 50 mg/kg, po in 20% HP-beta-CD measured at 8 hrs post dose
Type: ADME, organism-based, Muscle tissue
Design: dose 50 mg/kg, route oral
Details: in vivo
Method in brief: as §1

Structure (SMILES)	Drug uptake
O=C(N[C@H](Cc1c[nH]c2ccccc12)C(=O)Nc1ccncc1)c1ccc(-c2cccc(C(F)(F)F)c2)cc1F	Active

System: Heart
Assay: Drug uptake in mouse heart at 50 mg/kg, po in 20% Kolliphor measured at 8 hrs post dose
Type: ADME, organism-based
Design: dose 50 mg/kg, route oral
Details: in vivo
Method in brief: as §1

Structure (SMILES)	Drug uptake
O=C(N[C@H](Cc1c[nH]c2ccccc12)C(=O)Nc1ccncc1)c1ccc(-c2cccc(C(F)(F)F)c2)cc1F	Active

System: Heart
Assay: Drug uptake in mouse heart at 50 mg/kg, po in 20% HP-beta-CD measured at 8 hrs post dose
Type: ADME, organism-based
Design: dose 50 mg/kg, route oral
Details: in vivo
Method in brief: as §1

Structure (SMILES)	Drug uptake
O=C(N[C@H](Cc1c[nH]c2ccccc12)C(=O)Nc1ccncc1)c1ccc(-c2cccc(C(F)(F)F)c2)cc1F	Active

System: C2C12
Assay: Cytotoxicity against mouse C2C12 cells up to 10 uM
Type: cell-based
Details: not given
Method in brief: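 Mouse C2C12 myoblasts infected with T. cruzi CA-I/72, then exposed at 24 h postinfection to compound at 10 μM down to 5 pM in 5-fold steps for 72 h at 37 °C. Cells fixed in paraformaldehyde, stained with DAPI and scored by automated imaging. Triplicate wells; uninfected and infected untreated wells as controls.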

Structure (SMILES)	Activity
O=C(N[C@H](Cc1c[nH]c2ccccc12)C(=O)Nc1ccncc1)c1ccc(-c2cccc(C(F)(F)F)c2)cc1F	Non-toxic

System: Liver
Assay: Drug uptake in mouse liver at 50 mg/kg, po in 20% HP-beta-CD measured at 8 hrs post dose
Type: ADME, organism-based
Design: dose 50 mg/kg, route oral
Details: in vivo
Method in brief: as §1

Structure (SMILES)	Drug uptake
O=C(N[C@H](Cc1c[nH]c2ccccc12)C(=O)Nc1ccncc1)c1ccc(-c2cccc(C(F)(F)F)c2)cc1F	Active

System: Intestine
Assay: Drug uptake in mouse intestine at 50 mg/kg, po in 20% HP-beta-CD measured at 8 hrs post dose
Type: ADME, organism-based
Design: dose 50 mg/kg, route oral
Details: in vivo
Method in brief: as §1

Structure (SMILES)	Drug uptake
O=C(N[C@H](Cc1c[nH]c2ccccc12)C(=O)Nc1ccncc1)c1ccc(-c2cccc(C(F)(F)F)c2)cc1F	Active

Molecular target: Cytochrome P450 2C9 (Homo sapiens, UniProt P11712)
Sequence (P11712 whole entry): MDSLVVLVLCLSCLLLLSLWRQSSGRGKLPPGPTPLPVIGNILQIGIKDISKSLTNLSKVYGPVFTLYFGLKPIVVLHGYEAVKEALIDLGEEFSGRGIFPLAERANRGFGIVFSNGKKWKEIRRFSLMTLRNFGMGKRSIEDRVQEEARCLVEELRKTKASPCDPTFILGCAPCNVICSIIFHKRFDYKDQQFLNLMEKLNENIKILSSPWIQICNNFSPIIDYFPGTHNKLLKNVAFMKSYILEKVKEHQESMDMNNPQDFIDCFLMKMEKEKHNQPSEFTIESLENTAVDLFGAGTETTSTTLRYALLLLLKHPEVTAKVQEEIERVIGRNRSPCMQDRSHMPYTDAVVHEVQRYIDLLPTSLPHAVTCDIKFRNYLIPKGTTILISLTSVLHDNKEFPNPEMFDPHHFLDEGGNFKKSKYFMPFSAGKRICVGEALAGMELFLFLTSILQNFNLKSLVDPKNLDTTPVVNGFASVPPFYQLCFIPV
Assay: Inhibition of CYP2C9 in human liver microsomes at 1 uM
Type: ADME
Details: not given

Structure (SMILES)	inhibition (INH)
O=C(N[C@H](Cc1c[nH]c2ccccc12)C(=O)Nc1ccncc1)c1ccc(-c2cccc(C(F)(F)F)c2)cc1F	92%

System: Trypanosoma cruzi
Assay: Antitrypanosomal activity against Trypanosoma cruzi Y luc infected in mouse assessed as inhibition of parasitemia at 40 mg/kg, ip bid in 60% DMSO administered for 4 consecutive days starting on day 3 of infection measured on day 7 post infection relative to vehicle-treated control
Details: not given

Structure (SMILES)	inhibition in vivo at 40 mg/kg
O=C(N[C@H](Cc1c[nH]c2ccccc12)C(=O)Nc1ccncc1)c1ccc(-c2cccc(C(F)(F)F)c2)cc1F	98.5%

System: not listed separately
Assay: Drug uptake in mouse skeletal muscle at 50 mg/kg, po in 20% Kolliphor measured at 8 hrs post dose
Type: ADME, organism-based, Muscle tissue
Design: dose 50 mg/kg, route oral
Details: in vivo
Method in brief: as §1

Structure (SMILES)	Drug uptake
O=C(N[C@H](Cc1c[nH]c2ccccc12)C(=O)Nc1ccncc1)c1ccc(-c2cccc(C(F)(F)F)c2)cc1F	Active

System: Lung
Assay: Drug uptake in mouse lung at 50 mg/kg, po in 20% Kolliphor measured at 8 hrs post dose
Type: ADME, organism-based
Design: dose 50 mg/kg, route oral
Details: in vivo
Method in brief: as §1

Structure (SMILES)	Drug uptake
O=C(N[C@H](Cc1c[nH]c2ccccc12)C(=O)Nc1ccncc1)c1ccc(-c2cccc(C(F)(F)F)c2)cc1F	Active

Molecular target: T1, Cytochrome P450 1A2 (Homo sapiens, UniProt P05177)
T1 sequence (P05177 whole entry): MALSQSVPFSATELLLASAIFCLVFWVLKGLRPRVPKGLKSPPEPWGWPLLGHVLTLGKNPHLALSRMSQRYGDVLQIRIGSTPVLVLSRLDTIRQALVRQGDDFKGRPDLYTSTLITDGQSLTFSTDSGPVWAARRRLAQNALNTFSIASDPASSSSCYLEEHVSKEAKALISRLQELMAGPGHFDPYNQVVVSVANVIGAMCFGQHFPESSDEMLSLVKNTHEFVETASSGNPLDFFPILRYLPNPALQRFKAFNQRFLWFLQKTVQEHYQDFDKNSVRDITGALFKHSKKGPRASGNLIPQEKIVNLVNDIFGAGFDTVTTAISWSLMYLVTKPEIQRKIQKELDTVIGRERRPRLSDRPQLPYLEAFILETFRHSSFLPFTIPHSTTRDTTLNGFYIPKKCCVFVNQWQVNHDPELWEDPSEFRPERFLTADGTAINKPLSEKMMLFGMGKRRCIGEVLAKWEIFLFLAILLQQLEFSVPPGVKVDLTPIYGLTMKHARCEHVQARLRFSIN
Assay: Inhibition of CYP1A2 in human liver microsomes at 1 uM
Type: ADME
Details: not given

Structure (SMILES)	inhibition (INH)
O=C(N[C@H](Cc1c[nH]c2ccccc12)C(=O)Nc1ccncc1)c1ccc(-c2cccc(C(F)(F)F)c2)cc1F	-16%

Molecular target: Cytochrome P450 2D6 (Homo sapiens, UniProt P10635)
Sequence (P10635 whole entry): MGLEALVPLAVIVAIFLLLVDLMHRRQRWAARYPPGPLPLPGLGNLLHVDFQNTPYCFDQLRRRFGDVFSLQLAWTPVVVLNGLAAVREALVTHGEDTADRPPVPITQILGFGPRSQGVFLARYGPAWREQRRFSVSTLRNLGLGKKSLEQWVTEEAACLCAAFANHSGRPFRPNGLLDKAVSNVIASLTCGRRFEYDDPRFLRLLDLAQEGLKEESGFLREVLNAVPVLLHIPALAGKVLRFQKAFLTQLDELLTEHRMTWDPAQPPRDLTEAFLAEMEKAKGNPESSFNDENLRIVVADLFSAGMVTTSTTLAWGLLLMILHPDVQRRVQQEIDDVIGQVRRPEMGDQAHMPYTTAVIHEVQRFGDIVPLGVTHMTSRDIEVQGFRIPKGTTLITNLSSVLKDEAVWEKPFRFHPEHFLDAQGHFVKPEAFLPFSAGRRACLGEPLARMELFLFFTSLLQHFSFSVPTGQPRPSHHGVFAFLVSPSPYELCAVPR
Assay: Inhibition of CYP2D6 in human liver microsomes at 1 uM
Type: ADME
Details: not given

Structure (SMILES)	inhibition (INH)
O=C(N[C@H](Cc1c[nH]c2ccccc12)C(=O)Nc1ccncc1)c1ccc(-c2cccc(C(F)(F)F)c2)cc1F	14%
